# Published values collected from several papers.
# Compare with care: the assays were run in different laboratories.
# Target: Mitogen-activated protein kinase 7 (MAPK7, Homo sapiens, UniProt Q13164)
Compound,test,conditions,measurement,result
CC#CC(=O)N1CCC[C@H]1c1nc(-c2ccc(C(=O)Nc3ccccn3)cc2)c2c(N)nccn12,"enzyme activity, inhibitor",1 µM,inhibition,0%
Cc1cc(O)c(-c2ccc([C@@H](C)CN(C)C)cc2)c2c1[nH]c(=O)c1sccc12,"enzyme activity, inhibitor",0.1 µM,inhibition,-0.313%
C[C@]1(O)CCCN(c2nc(Nc3ccc(S(=O)(=O)N[C@H]4CC[C@H](CN5CCN(c6ccc(C7CCC(=O)NC7=O)cc6F)CC5)CC4)cc3F)ncc2C(F)(F)F)C1 (some centres unmarked),"binding, competition with immobilised ligand",1 µM,remaining binding,37%
C[C@H]1CC[C@H](n2c3cnccc3c3cnc(Nc4ccc5c(n4)CCN(C(=O)CO)C5)nc32)CC1,cell-free assay,1 µM,remaining signal,92%
CO[C@@H]1[C@H](N(C)C(=O)c2ccccc2)C[C@H]2O[C@]1(C)n1c3ccccc3c3c4c(c5c6ccccc6n2c5c31)C(=O)NC4,"enzyme activity, inhibitor",1 µM,inhibition,0%
C[C@]1(O)CCCN(c2nc(Nc3ccc(S(=O)(=O)N[C@H]4CC[C@H](CN5CCN(c6ccc(C7CCC(=O)NC7=O)cc6F)CC5)CC4)cc3Cl)ncc2C(F)(F)F)C1 (some centres unmarked),"binding, competition with immobilised ligand",1 µM,remaining binding,18%
CCCCC(=O)Nc1ccc(-c2ccc3ncn(CCC)c(=O)c3c2)cn1,"binding, competition with immobilised ligand",0.5 µM,remaining binding,82%
COc1ccc2[nH]c3c4[nH]c5ccc(OC)cc5c4c4c(c3c2c1)C(=O)NC4=O,binding,1 µM,remaining binding,69%
